Assay results as given in paper PMC7227796 (ACS chemical neuroscience, 2020).
Marks after values point to notes of the source that are not given here.

Tests used:
[1] = target: GluK2 (Rattus norvegicus, UniProt P42260); assay: Radioligand binding at recombinant homomeric GluK2; details: for GluK2 % specific binding (Table 5): mean ± SD, ligand concentration not given
Procedure, shortened: (§1)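 Membranes from sf9 cells expressing rat homomeric GluK1, GluK2 or GluK3 were incubated in 50 mM Tris-HCl, pH 7.1, for 2 h at 4 °C. Radioligand was [3H]-(S)-NF608 for GluK1 and [3H]kainic acid for GluK2 and GluK3. Samples were filtered on GF/B, washed twice with ice-cold buffer, dried for 1 h at 70 °C and counted by scintillation. Ki came from 12–16-point triplicate curves. Single-point % specific binding is mean ± SD of three experiments, at 10 μM test compound where stated.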

[2] = target: GluA1 (Rattus norvegicus, UniProt P19490); assay: Radioligand binding at recombinant homomeric GluA1
Procedure, shortened: (§2)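 Membranes from sf9 cells expressing rat homomeric GluA1 or GluA2 were incubated with [3H]-(S)-AMPA and test compound for 2 h at 4 °C. Buffer was 50 mM Tris-HCl, 0.1 M KSCN, 2.5 mM CaCl2, pH 7.2. Samples were filtered on GF/C, washed twice with ice-cold buffer and counted by scintillation. Competition curves used 12–16 concentrations in triplicate. Ki came from a one-site fit and nH from a four-parameter logistic fit.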

[3] = target: native AMPA receptors; assay: Radioligand binding at native AMPA receptors; details: rat synaptosomes, [3H]AMPA; for IC50: read-out: AMPA IC50, native iGluRs (synaptosomes)
Procedure, shortened: (§3)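 Rat cortical synaptosomal membranes were labelled with 5 nM [3H]AMPA (AMPA), 5 nM [3H]KA (KA) or [3H]CGP39653 (NMDA). Test compound was run at 12–16 concentrations in triplicate, with three to six independent experiments. Cpm were fitted by nonlinear regression. Values are reported as pIC50 for AMPA and KA and as pKi for NMDA, each as mean with SEM.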

[4] = target: native KA receptors; assay: Radioligand binding at native KA receptors; details: rat synaptosomes, [3H]KA
Procedure, shortened: as §3

[5] = target: GluA2 (Rattus norvegicus, UniProt P19491); assay: Radioligand binding at recombinant homomeric GluA2
Procedure, shortened: as §2

[6] = target: native NMDA receptors; assay: Radioligand binding at native NMDA receptors; design: species or system rat; details: rat synaptosomes, [3H]CGP-39653; for Ki: read-out: NMDA Ki, native iGluRs (synaptosomes)
Procedure, shortened: as §3

[7] = target: GluK3 (Rattus norvegicus, UniProt P42264); assay: Radioligand binding at recombinant homomeric GluK3; details: for GluK3 % specific binding (Table 5): mean ± SD, ligand concentration not given
Procedure, shortened: as §1

[8] = target: GluK1 (Rattus norvegicus, UniProt P22756); assay: Radioligand binding at recombinant homomeric GluK1; details: for GluK1 % specific binding (Table 5): [3H]NF608, mean ± SD, ligand concentration not given
Procedure, shortened: as §1

[9] = target: GluN1/GluN2A NMDA receptor (Rattus norvegicus, UniProt P35439+Q00959); assay: Two-electrode voltage-clamp recordings, Xenopus oocytes expressing GluN1/GluN2A; format: cell-based
Procedure, shortened: (§4)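 Xenopus oocytes were injected with rat GluN1-1a and GluN2A, 2B, 2C or 2D cRNA at a 1:2 ratio. Two-electrode voltage clamp was run 2–6 days later at room temperature and −40 mV. Bath was 90 NaCl, 1 KCl, 10 HEPES, 0.5 BaCl2, 0.01 EDTA (mM), pH 7.4. Currents were evoked by 1 μM glutamate plus 100 μM glycine, with test compound gravity-perfused. Hill fits gave IC50 per oocyte (5–6 oocytes). Ki was derived by Cheng-Prusoff using earlier glutamate EC50 values.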

[10] = target: GluN1/GluN2D NMDA receptor (Rattus norvegicus, UniProt P35439+Q62645); assay: Two-electrode voltage-clamp recordings, Xenopus oocytes expressing GluN1/GluN2D; format: cell-based
Procedure, shortened: as §4

[11] = target: GluN1/GluN2B NMDA receptor (Rattus norvegicus, UniProt P35439+Q00960); assay: Two-electrode voltage-clamp recordings, Xenopus oocytes expressing GluN1/GluN2B; format: cell-based
Procedure, shortened: as §4

[12] = target: GluN1/GluN2C NMDA receptor (Rattus norvegicus, UniProt P35439+Q00961); assay: Two-electrode voltage-clamp recordings, Xenopus oocytes expressing GluN1/GluN2C; format: cell-based
Procedure, shortened: as §4

[13] = 10 μM ligand concentration, [3H]KA, mean ± SD (Tables 2, 4)

GluK3, sequence (P42264 32-919): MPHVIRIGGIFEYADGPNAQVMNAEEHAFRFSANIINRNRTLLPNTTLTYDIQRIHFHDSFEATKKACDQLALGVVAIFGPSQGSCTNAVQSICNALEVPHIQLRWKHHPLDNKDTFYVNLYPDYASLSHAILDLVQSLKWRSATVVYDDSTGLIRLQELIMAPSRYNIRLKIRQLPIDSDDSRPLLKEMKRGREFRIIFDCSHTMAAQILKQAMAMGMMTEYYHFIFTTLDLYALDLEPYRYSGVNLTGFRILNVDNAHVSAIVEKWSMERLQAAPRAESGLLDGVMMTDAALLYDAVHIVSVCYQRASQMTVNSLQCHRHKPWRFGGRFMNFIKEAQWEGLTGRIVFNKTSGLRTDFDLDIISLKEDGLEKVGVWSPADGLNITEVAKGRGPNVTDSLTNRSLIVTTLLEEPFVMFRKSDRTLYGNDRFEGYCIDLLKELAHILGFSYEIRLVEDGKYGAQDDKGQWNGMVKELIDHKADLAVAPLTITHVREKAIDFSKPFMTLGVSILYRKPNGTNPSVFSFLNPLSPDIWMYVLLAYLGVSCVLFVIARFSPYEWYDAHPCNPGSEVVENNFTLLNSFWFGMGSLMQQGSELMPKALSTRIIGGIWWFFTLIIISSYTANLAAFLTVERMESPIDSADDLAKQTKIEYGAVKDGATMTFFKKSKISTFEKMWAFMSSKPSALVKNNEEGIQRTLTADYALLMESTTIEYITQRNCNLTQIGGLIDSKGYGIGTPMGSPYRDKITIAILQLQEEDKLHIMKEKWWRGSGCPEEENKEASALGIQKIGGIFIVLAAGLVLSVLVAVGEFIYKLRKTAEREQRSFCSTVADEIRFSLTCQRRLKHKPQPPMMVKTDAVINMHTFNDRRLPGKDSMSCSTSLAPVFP
GluN1/GluN2A NMDA receptor, sequence (Q00959 23-1464, other chains not shown): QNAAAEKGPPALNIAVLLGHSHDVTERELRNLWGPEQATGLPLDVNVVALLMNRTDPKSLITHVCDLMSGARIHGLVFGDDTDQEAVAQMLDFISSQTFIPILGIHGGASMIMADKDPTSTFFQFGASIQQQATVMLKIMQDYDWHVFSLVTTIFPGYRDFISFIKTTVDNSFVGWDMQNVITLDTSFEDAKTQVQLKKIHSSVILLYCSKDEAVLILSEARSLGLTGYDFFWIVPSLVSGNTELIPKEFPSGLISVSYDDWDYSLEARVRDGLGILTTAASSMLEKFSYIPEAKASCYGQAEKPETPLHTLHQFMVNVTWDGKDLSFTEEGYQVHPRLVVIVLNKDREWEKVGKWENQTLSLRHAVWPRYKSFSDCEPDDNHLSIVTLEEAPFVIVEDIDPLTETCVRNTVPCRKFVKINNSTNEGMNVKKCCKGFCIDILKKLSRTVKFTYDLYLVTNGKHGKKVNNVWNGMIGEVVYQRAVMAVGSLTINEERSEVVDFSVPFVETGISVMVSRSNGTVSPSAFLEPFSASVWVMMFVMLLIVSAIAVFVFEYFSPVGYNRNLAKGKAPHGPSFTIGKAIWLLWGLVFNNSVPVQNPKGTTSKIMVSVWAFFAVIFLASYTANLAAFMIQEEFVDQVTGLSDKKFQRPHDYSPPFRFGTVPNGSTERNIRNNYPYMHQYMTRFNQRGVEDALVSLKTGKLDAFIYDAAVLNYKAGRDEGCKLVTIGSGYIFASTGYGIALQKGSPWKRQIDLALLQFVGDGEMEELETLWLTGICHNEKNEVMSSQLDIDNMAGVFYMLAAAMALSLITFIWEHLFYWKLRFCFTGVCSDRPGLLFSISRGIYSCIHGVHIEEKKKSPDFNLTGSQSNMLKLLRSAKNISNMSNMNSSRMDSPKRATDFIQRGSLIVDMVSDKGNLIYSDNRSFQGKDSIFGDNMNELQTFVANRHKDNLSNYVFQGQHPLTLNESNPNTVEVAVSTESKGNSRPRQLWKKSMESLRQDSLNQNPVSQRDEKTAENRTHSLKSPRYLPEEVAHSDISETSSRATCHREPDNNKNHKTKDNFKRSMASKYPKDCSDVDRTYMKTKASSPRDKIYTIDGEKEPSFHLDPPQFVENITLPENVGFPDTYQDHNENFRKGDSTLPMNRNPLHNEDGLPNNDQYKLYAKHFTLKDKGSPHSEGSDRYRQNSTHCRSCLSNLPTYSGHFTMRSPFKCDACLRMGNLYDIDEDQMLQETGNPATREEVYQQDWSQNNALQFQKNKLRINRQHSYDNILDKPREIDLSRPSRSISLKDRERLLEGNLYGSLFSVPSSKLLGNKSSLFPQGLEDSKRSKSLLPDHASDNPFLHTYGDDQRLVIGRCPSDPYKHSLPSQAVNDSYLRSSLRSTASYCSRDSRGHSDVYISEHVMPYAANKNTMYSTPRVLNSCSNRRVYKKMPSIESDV
GluK2, sequence (P42260 32-908): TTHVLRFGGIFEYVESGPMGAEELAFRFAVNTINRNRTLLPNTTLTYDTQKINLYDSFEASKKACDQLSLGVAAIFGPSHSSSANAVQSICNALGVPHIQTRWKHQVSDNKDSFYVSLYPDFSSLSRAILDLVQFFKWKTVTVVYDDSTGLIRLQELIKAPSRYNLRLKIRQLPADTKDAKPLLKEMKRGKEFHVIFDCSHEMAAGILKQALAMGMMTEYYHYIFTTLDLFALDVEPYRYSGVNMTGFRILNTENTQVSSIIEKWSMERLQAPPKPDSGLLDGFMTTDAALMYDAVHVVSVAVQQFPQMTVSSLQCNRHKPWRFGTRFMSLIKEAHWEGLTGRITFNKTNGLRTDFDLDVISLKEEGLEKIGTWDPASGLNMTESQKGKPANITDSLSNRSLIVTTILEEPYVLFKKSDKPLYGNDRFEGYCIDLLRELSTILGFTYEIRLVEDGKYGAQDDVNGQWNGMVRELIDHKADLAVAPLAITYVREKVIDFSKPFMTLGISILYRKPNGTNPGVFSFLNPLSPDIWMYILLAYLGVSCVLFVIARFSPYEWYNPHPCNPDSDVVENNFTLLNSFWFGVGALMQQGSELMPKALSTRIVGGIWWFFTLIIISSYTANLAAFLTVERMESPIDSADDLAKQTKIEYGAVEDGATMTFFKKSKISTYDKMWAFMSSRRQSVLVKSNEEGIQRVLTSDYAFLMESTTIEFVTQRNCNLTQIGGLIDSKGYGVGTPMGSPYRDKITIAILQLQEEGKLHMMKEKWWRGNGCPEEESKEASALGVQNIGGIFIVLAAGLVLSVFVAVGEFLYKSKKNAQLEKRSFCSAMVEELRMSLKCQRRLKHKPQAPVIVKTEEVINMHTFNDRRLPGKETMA
GluK1, sequence (P22756 31-920 isoform P22756-4 limits assumed): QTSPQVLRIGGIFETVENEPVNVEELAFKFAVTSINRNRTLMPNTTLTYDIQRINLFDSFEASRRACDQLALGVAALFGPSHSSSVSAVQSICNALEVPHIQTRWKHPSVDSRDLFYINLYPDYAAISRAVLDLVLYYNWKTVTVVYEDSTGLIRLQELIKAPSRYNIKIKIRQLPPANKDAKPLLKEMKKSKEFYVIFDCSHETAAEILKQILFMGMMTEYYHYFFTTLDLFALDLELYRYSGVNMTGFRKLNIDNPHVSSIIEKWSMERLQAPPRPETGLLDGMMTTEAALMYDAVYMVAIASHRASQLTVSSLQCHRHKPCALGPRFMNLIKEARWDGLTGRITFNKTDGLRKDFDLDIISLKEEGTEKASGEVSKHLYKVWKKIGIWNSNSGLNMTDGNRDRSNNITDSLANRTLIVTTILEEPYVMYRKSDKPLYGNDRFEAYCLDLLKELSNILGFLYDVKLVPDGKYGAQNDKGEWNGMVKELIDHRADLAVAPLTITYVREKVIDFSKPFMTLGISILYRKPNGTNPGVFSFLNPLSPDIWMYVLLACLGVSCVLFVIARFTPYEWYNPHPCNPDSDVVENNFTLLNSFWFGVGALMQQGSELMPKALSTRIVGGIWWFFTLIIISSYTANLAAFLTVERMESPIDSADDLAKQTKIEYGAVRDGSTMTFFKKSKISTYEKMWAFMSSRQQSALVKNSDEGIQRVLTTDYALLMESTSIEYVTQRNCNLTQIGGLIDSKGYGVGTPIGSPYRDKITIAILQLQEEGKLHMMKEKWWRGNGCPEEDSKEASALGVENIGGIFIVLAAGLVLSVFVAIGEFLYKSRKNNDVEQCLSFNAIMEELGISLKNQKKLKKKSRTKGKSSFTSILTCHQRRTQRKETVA
GluA2, sequence (P19491 22-883): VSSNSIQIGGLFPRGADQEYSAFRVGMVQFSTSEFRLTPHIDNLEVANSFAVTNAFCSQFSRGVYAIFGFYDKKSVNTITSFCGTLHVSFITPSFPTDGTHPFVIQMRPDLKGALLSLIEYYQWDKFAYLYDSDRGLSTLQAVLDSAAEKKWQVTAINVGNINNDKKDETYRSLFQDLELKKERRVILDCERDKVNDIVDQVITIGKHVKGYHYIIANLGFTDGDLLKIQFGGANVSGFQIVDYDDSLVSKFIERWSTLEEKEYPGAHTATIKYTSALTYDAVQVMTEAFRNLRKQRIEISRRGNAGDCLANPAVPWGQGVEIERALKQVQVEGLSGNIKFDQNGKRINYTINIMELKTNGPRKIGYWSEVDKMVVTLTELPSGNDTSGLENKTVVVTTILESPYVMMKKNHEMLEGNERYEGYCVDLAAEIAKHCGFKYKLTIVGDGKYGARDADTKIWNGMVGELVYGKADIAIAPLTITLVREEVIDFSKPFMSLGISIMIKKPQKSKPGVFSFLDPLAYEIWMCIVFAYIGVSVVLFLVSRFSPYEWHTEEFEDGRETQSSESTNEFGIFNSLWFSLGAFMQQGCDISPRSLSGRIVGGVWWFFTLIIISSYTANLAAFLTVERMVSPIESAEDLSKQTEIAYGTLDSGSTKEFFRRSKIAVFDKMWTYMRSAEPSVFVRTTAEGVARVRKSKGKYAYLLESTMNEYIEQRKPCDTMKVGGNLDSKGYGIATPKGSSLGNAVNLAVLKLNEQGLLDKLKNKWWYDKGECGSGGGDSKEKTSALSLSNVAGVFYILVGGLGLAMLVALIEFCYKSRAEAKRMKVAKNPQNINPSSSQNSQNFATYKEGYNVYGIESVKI

Compound	Ki [1] [µM]	AMPA pIC50 with SEM (in brackets) [3]	IC50 [3] [µM]	KA IC50, native iGluRs (synaptosomes) [4] [µM]	NMDA pKi with SEM (in brackets) [6]	Ki [6] [µM]	Ki [7] [µM]	Ki [8] [µM]	further results
Cl.O=C(O)c1cc(-c2cncnc2)cc([C@H]2CCN[C@@H]2C(=O)O)c1 [5h, (2S,3R)-3-(3-Carboxy-5-(pyrimidin-5-yl)phenyl)pyrrolidine-2-carboxylic acid hydrochloride]	100	4.30±0.13	59	>100	4.98±0.01	10	13 ± 0.17	100	Ki [2]: 22.7 µM; Ki [5]: 82.9 µM
Cl.O=C(O)c1cc(-c2cnc(O)nc2)cc([C@H]2CCN[C@@H]2C(=O)O)c1 [5i, (2S,3R)-3-(3-Carboxy-5-(2-hydroxypyrimidin-5-yl)phenyl)pyrrolidine-2-carboxylic acid hydrochloride]	> 100	4.92±0.13	13	>100	5.39±0.03	4.1	16 ± 0.98	76 ± 1.8	Ki [2]: 10 µM; Ki [5]: 56 µM
Cl.O=C(O)c1cc([C@H]2CCN[C@@H]2C(=O)O)cc(C(=O)O)c1Cl [6b, 5-((2S,3R)-2-Carboxypyrrolidin-3-yl)-2-chloroisophthalic acid hydrochloride]	≥ 100	–	> 100	>100	6.82 ± 0.08	0.16	> 50	≥ 100	IC50 [9]: 0.2 ± 0.02 µM; Ki [9]: 0.2 µM; IC50 [10]: 5.15 ± 0.23 µM; IC50 [11]: 0.75 ± 0.04 µM; IC50 [12]: 1.33 ± 0.03 µM
O=C(O)c1cccc([C@H]2[C@H](CCO)CN[C@@H]2C(=O)O)c1 [9d, (2S,3R,4S)-3-(3-Carboxyphenyl)-4-(2-hydroxyethyl)pyrrolidine-2-carboxylic acid]	> 100	4.47 ± 0.007	35	13	4.22 ± 0.03	61	> 10	> 10	GluK2 % specific binding (Table 5) ([1]; [3H]KA): 93 ± 7%; KA pIC50 with SEM (in brackets) [4]: 4.89 ± 0.3; GluK3 % specific binding (Table 5) ([7]; [3H]KA): 57 ± 2%; GluK1 % specific binding (Table 5) [8]: 60 ± 6%
Cl.O=C(O)C[C@@H]1CN[C@H](C(=O)O)[C@H]1c1cccc(C(=O)O)c1 [9e, (2S,3R,4S)-4-(Carboxymethyl)-3-(3-carboxyphenyl)pyrrolidine-2-carboxylic acid hydrochloride]	> 100	–	> 100	>100	–	> 100	> 100	> 100	GluK2 % specific binding (Table 5) ([1]; [3H]KA): 97 ± 7%; GluK3 % specific binding (Table 5) ([7]; [3H]KA): 95 ± 3%; GluK1 % specific binding (Table 5) [8]: 93 ± 3%
O=C(O)C(F)(F)F.O=C(O)c1ccc([C@H]2CCN[C@@H]2C(=O)O)cc1 [compound 7, (2S,3R)-3-(4-Carboxyphenyl)pyrrolidine-2-carboxylic acid trifluoro acetic acid]	> 100	–	> 100	>100	–	8.5	> 100	> 100	IC50 [9]: 45 ± 1.5 µM; IC50 [10]: 159 ± 8.7 µM; IC50 [11]: 165 ± 14.1 µM; IC50 [12]: 193 ± 6.1 µM
(2S,3R)-3-(4-Amino-3-carboxyphenyl)pyrrolidine-2-carboxylic acid dihydrochloride [4g]	–	–	> 100	>100	–	> 100	–	–	GluK2 % specific binding [1, 13]: (77 ± 5)^d %; GluK3 % specific binding [7, 13]: (64 ± 4)^d %; GluK1 % specific binding ([8]; 10 μM ligand concentration, [3H]NF608, mean ± SD (Table 2)): (70 ± 16)^d %
